# Data taken from ChEMBL document CHEMBL4513216, “Probing the Open Global Health Chemical Diversity Library for Multistage-Active Starting Points for Next-Generation Antimalarials” (ACS Infect Dis, 2020).
# Test: Toxicity liver stage against HepG2, at 10uM
# Assay type: cell-based
# Parameters: test concentration 10 uM, cell line HepG2-A16-CD81EGFP
# Details: human, HepG2-A16-CD81EGFP cells; read-out: INHIBITION
# Summary of the method: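 Uninfected HepG2-A16-CD81EGFP cells, 3 × 10^3 per well, 1536-well, plated on prespotted compound at 10 μM final, parasite-free screening media added to match infected plates; puromycin 10 μM positive, DMSO 0.5% negative; run in parallel with 48 h PbLuc assay at 37 °C, 5% CO2; viability by CellTiter-Glo luminescence, normalized to controls.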
row,SMILES,cytotoxicity at 10 µM
1,COc1ccsc1C(=O)NCCN1CCOCC1,6.57%
2,CC(=O)N1CCC(N2CC[C@H](c3nc4cc(F)ccc4o3)C2)CC1,2.23%
3,CC(C)C[C@@H]1N[C@H](C(=O)NC(C)C)Cc2c[nH]c3cccc1c23,7.37%
4,Cc1nc(Oc2ccccc2F)sc1C(=O)O,-11.2%
5,COc1cccc(-c2nc(CC(=O)NC3(C)CCS(=O)(=O)C3)cs2)c1 (stereo unspecified),19%
6,Cn1cc(S(=O)(=O)NCC2CCN(C(=O)c3ccoc3)CC2)cn1,-3.82%
7,O=C1[C@H]2CN(C(=O)[C@H]3CCCO3)C[C@H]2CN1CC1CC1,-6.66%
8,Cc1nc(N2CCCC2)nc2c1CN(C(=O)NC(C)C)CC2,2.94%
9,COCCNC(=O)[C@H]1CC[C@@H]2[C@@H](CCN2S(C)(=O)=O)O1,-8.87%
10,CCn1ncc2c1C(COC)CN(S(=O)(=O)C1CC1)C2 (stereo unspecified),11.1%
11,Cc1cnc(N2CCC3(CCCN(c4ncc(F)cn4)C3)C2)nc1 (stereo unspecified),-124%
12,Cc1nc(CN2C(=O)COC3(CCN(C(N)=O)CC3)C2C)cs1 (stereo unspecified),-130%
13,COCCC(=O)N1CCC2(CCN(Cc3ccc(OC)c(F)c3)C2)C1 (stereo unspecified),9.75%
14,Cc1nc(N2CCCC2)nc2c1CCN(C(=O)CC1CCCC1)CC2,0.457%
15,CS(=O)(=O)CC(=O)N1C[C@@H]2COC[C@]2(c2nnc(C3CC3)o2)C1,-13.1%
16,CCn1c(NCc2cccnc2)nc2c(C)nn(C)c2c1=O,5.17%
17,CCn1nc(C)c2nc(C(C)C)nc(N3CCN(C)CC3)c21,-2.45%
18,Cc1ncc2c(n1)CCCC2NC(=O)c1ccc(Cn2cccn2)cc1 (stereo unspecified),-7.55%
19,Cn1cc(CN(Cc2ccccn2)Cc2ccccc2Cl)cn1,-2.48%
20,O=C1NCc2ccccc2CC12CCN(Cc1c(F)cccc1Cl)C2 (stereo unspecified),11.2%
21,NC(=O)Nc1cc(F)ccc1SCC(F)F,0.0687%
22,COc1ccccc1C1(CNc2cn[nH]c(=O)c2Cl)CCOCC1,0.152%
23,CN(C)S(=O)(=O)N1CCC(C(O)c2ccc(Cl)cc2)CC1 (stereo unspecified),-21.4%

row,SMILES,cytotoxicity at 10 µM
1,COCCN1CCN(CC2(O)CCCCC2)CC1,7.04%
2,NC1(c2nc(-c3ccccc3)cc(=O)[nH]2)CCCCC1,7.25%
3,CN1CCC(NC(=O)Nc2cnn(-c3ccccc3Cl)c2)CC1,-5.5%
4,Cc1cc(C)n(C2CCCN(C(=O)CN(C)C3CC3)C2)n1 (stereo unspecified),-1.91%
5,Cc1noc(C)c1NC(=O)N1CCC(NC(=O)OC(C)(C)C)CC1,4%
6,CCOc1ccc(Cl)c(C(=O)N2CCCC(c3ccn[nH]3)C2)n1 (stereo unspecified),1.58%
7,Cc1nn(C)c(Cl)c1S(=O)(=O)N(CC(N)=O)CC(C)C,8.18%
8,CC(C)c1nsc(N2CCOC3(CCCC3)C2)n1,0.243%
9,N#CCCNC(=O)CSc1ccc(F)cc1F,3.94%
10,O=C(CCc1ccc2c(c1)OCO2)Nc1cccnc1-n1cncn1,4.98%
11,COc1ccc(OC(F)F)c(NCC(=O)NCC(=O)N2CCCC2)c1,-0.77%
12,O=C(NCc1ccccc1CN1CCOCC1)Nc1nncs1,14.3%
13,Cc1cccc(C2(CNC(C)c3nnc(C)o3)CCCC2)c1 (stereo unspecified),6.73%
14,CC(C)n1cc(CN2CCCN(C(=O)c3ccoc3)CC2)cn1,-3.44%
15,Cc1cc(C)c(S(N)(=O)=O)cc1C(=O)NCC1Cc2ccccc2O1 (stereo unspecified),-4.53%
16,O=C(CN1CCCC(CO)C1)NCCOc1cccc(Cl)c1 (stereo unspecified),-12.2%
17,CCS(=O)(=O)NCCNC(=O)N(Cc1ccc(C)o1)C(C)C,1.84%
18,CN(C)c1cccc(C(=O)N2CCn3c(nnc3-c3ccccc3)C2)c1,-0.375%
19,Cc1c(Br)cccc1CNC1(CCO)CCOCC1,-10.7%
20,O=C(NCCC1CCN(CC(F)(F)F)CC1)C1CCCOC1 (stereo unspecified),1.51%
21,CC(CCNC(=O)NCCNc1cnccn1)c1ccccc1 (stereo unspecified),-4.08%
22,CN1CCC(NC(=O)Nc2ccc(F)c(Br)c2)C1=O (stereo unspecified),-137%
23,COCCN(Cc1ccco1)Cc1nc(-c2ccccc2)no1,6.4%

row,SMILES,cytotoxicity at 10 µM
1,CCc1nc(CC(=O)NC(C#N)CC)cs1 (stereo unspecified),10.3%
2,COc1ccc(-c2noc(C3CCS(=O)(=O)C3)n2)cc1OC (stereo unspecified),5.4%
3,CC(NCCCC#N)c1ccc(-c2ccncc2)cc1 (stereo unspecified),-1.93%
4,CC(C)c1nnc(NCCS(C)(=O)=O)s1,-1%
5,CCc1nnc(Sc2nn3cc(C)nc3s2)n1C,-3.64%
6,C1CN(c2nc(C3CC3)no2)CCN(C2CCOCC2)C1,0.442%
7,Cc1nc(CN2CC(CO)Oc3ccccc32)sc1C (stereo unspecified),0.918%
8,CC(=O)N1CCN(C(=O)NCCCN(C(C)C)S(C)(=O)=O)CC1,-14%
9,COC(=O)CN(Cc1ccccc1C)C(=O)CCNC(=O)C(C)(C)C,12.9%
10,Cc1cnn(CC2CCCN2CC(=O)N(C)Cc2ccc(C)o2)c1 (stereo unspecified),-7.19%
11,CCN1CCN(S(=O)(=O)c2ncn(C)c2Cl)CC1,20.9%
12,COc1ccc(NC(C)C(=O)N2CCN(Cc3ccccc3)CC2)cn1 (stereo unspecified),1.26%
13,O=C(C1CCC1)N1CCC2(CC1)OCCO2,4.93%
14,O=C(c1ccnnc1)N1CCN2C[C@H](Oc3cccnc3)C[C@H]2C1,1.43%
15,COc1cccc(OCCCc2cncc(C(N)=O)c2)c1,-124%
16,CC(=O)NCCNC(=O)C1(Oc2cccnc2C)CCNCC1,3.24%
17,COCC(=O)N1CCCC1c1ccc(C(=O)NCc2ccccc2Cl)s1 (stereo unspecified),-0.909%
18,Cc1ccc2nc(C(=O)N3C[C@@H](C(=O)O)[C@H](c4cccnc4)C3)cn2c1,2.98%
19,CC(Cc1cnccn1)NC(=O)c1cccc(CC2CCNCC2)c1 (stereo unspecified),-9.37%
20,Cc1nc2c(c(N3C[C@@H](C)[C@@](C)(O)C3)n1)CCC2,9.74%
21,CCN1CCN(C(=O)c2[nH]c3ccccc3c2Cl)[C@H]2CS(=O)(=O)C[C@H]21,-5.41%
22,CN1CCC(N(C)C[C@H]2CC[C@@H](Cc3cccc(CO)c3)O2)CC1,0.224%
23,CC(=O)N1CCc2c(nc(N(C)C)nc2N(C)CCC2CCCCO2)C1 (stereo unspecified),-7.97%

row,SMILES,cytotoxicity at 10 µM
1,COC(=O)c1ccc(OC)c(OC23CCCN(CC2)C3)c1 (stereo unspecified),-13.9%
2,O=C(N[C@@H]1CCNC[C@H]1O)c1ccc(O)c(Cl)c1,-5.46%
3,Cn1cccc1C(=O)N1CCC(c2nnc(Cn3ccnc3)n2C)CC1,-114%
4,CCC(NS(=O)(=O)c1ccc(C(=O)NC2CC2)cc1)c1cnn(C)c1 (stereo unspecified),7.64%
5,CCCc1cc(C(=O)N2CCC3(CCCNC3=O)C2)cs1 (stereo unspecified),-142%
6,O=c1[nH]cnc2c1CCN(S(=O)(=O)c1ccc(OC(F)(F)F)cc1)C2,1.61%
7,CCCc1nnc(N2CCC3(CC2)CC(=O)NC(=O)C3)o1,3.06%
8,CSCCC1c2nc[nH]c2CCN1Cc1ccnc2ccccc12 (stereo unspecified),13.2%
9,O=C(O)c1c[nH]c2cc(NS(=O)(=O)c3cccc(F)c3F)ccc12,5.08%
10,Clc1cc(CN2CCCCC2Cn2cncn2)c2ncccc2c1 (stereo unspecified),-12.9%
11,Cn1ncc2c(N3CCCN(C(=O)c4ccsc4)CC3)ncnc21,-10.6%
12,Cc1nnc(CN(Cc2ccc3c(c2)OCO3)C2CCCCC2)o1,-6.14%
13,CC(Cc1ccco1)NC(=O)Nc1cccnc1 (stereo unspecified),-6.78%
14,CN(C(=O)NCc1ccsc1)C1CCN(c2ccccc2)C1=O (stereo unspecified),-5.63%
15,Cc1ccc(CNC(=O)Cn2nc(-c3ccc(F)cc3)oc2=O)cc1F,-5.86%
16,CC(Cn1ccnc1)NC(=O)NCc1ccc2c(c1)OCCO2 (stereo unspecified),-18.6%
17,CS(=O)(=O)c1cccc(C(N)c2ccc(F)cc2)c1 (stereo unspecified),-19.9%
18,COc1ccnc(N2CCN(C(=O)c3ccc(Cl)o3)CC2)n1,-19.2%
19,O=C(Cc1cccc2ccccc12)N1CCC(Nc2cccnn2)CC1,-17.1%
20,CCOC1CCN(C(=O)NCCc2ccn(-c3ccccc3)n2)CC1,-0.088%
21,COc1ncccc1CNCc1c(C)nn(C)c1N1CCOCC1,-11.1%
22,CCc1nnsc1C(=O)N1CCCN(Cc2ccccc2)CC1,7.57%
23,N#Cc1ccc(CC(=O)N2CCCC(n3cccn3)C2)cc1 (stereo unspecified),-1.95%

row,SMILES,cytotoxicity at 10 µM
1,COc1ccc(C(=O)N(C)Cc2cc(C)on2)c(F)c1,-5.2%
2,CCN1CCN(C(=O)C(C)N2CCN(Cc3nccn3C)CC2)CC1 (stereo unspecified),-6.34%
3,CCn1ccnc1CN1CCN(CC(O)Cn2cccn2)CC1 (stereo unspecified),-5.97%
4,Cc1cnn(CC2CCCCN2CCC(=O)Nc2cc(C)on2)c1 (stereo unspecified),-0.674%
5,Cn1ccnc1CN1CCN2C[C@H](Oc3cncnc3)C[C@H]2C1,8.71%
6,Cc1cnc(N2CCC3(CCN(CC4CCCC4)C3=O)CC2)nc1,-6.54%
7,CC1c2ncc(CN3CCN(C)CC3)n2CCN1CC1CC1 (stereo unspecified),-20.3%
8,O=C(O)[C@]12CCCN(Cc3ccsc3)C[C@H]1CN(c1ncccn1)C2,-144%
9,CN(C)CCOCC1CN(C(=O)c2ccsc2)Cc2ccnn2C1 (stereo unspecified),-0.0653%
10,CCN1C[C@@H]2CN(Cc3cccs3)C[C@@H]2C1=O,-3.19%
11,Cc1cnc(C(=O)N2CCCn3c(nc(CN(C)C)cc3=O)C2)cn1,-5.93%
12,Cc1noc(C)c1CN1C[C@H](OCc2ccncc2)[C@H]2OCCC[C@H]21,9.98%
13,Cc1ccsc1C(=O)N1CCCn2c(nc(CN(C)C)cc2=O)C1,-0.385%
14,Cc1cccc(CN2C(=O)CO[C@@H]3CN(CCO)C[C@H]32)c1,-14.1%
15,O=C(N1CCCO1)[C@@]12CCO[C@@H]1CCN(Cc1ccccc1)C2,-13.6%
16,CC(C)C(=O)N1CCN(Cc2cnn(C)c2)CC2(CC(=O)N(C)C2)C1 (stereo unspecified),3.42%
17,c1cnc(N2CCC3(CCN(CC4CCOC4)CC3)C2)nc1 (stereo unspecified),-5.56%
18,Cc1nc(CN2C(=O)COC3(CCN(CC4CC4)CC3)C2C)cs1 (stereo unspecified),-131%
19,Cc1nc(N2CCCC2)nc2c1CN(C(C)C)CC2,-6.85%
